In series [1] the test system is Plasma. In words: Drug uptake in Wistar rat plasma assessed as petunidin 3-glucoside level at 0.67 umol, iv after 0.25 mins by tandem mass spectrometry. The settings on record: in vivo, 15 s. It is filed as ADME, organism-based. The method, boiled down: (§1)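 Fasted, anaesthetized rats received the anthocyanin in saline as a 0.67 μmol iliac-vein bolus (76 μM in plasma). They were sacrificed at 15 s, 1, 5 or 15 min, and plasma, kidneys, liver, urine and bile were collected. Anthocyanins were methanol-extracted, SPE-cleaned and quantified by MS (tandem MS for trace metabolites), then corrected for recovery measured on spiked blood, homogenates and urine. Amounts assume 8.8 mL plasma, 2.4 g kidney and 7.0 g liver, with urine and bile volumes measured.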

Series [2] can be described thus: Drug excretion in Wistar rat urine assessed as petunidin 3-glucoside level at 0.67 umol, iv after 15 mins by mass spectrometry analysis. To be noted: in vivo, 0.25 h. The class given is ADME, organism-based.
Series [3] has as its system Plasma. In words: Drug uptake in Wistar rat plasma assessed as petunidin 3-glucoside level at 0.67 umol, iv after 1 min by tandem mass spectrometry. The class given is ADME, organism-based. The settings on record: in vivo. A digest of the protocol:
as §1

Series [4] deals with Kidney. In words: Drug uptake in Wistar rat kidney assessed as petunidin 3-glucoside level by assuming kidney mass was 2.4 gram at 0.67 umol, iv after 5 mins by tandem mass spectrometry. The settings on record: in vivo. It is filed as ADME, organism-based. A digest of the protocol: (§2)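 Cyanidin 3-glucoside in saline was given as one iliac-vein injection (0.67 μmol) to fasting, anaesthetized rats, which were killed at 15 s, 1, 5 or 15 min. Kidneys were homogenized, extracted in methanol, cleaned up by SPE and analysed by LC-MS/MS.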

The subject of series [5] is Kidney. Description: Drug uptake in Wistar rat kidney assessed as petunidin 3-glucoside level at 0.67 umol, iv after 5 mins by tandem mass spectrometry. The class given is ADME, organism-based. To be noted: in vivo, read-out: Drug uptake.
The subject of series [6] is Kidney. Description: Drug uptake in Wistar rat kidney assessed as petunidin 3-glucoside level by assuming kidney mass was 2.4 gram at 0.67 umol, iv after 15 mins by tandem mass spectrometry. It is filed as ADME, organism-based. The settings on record: in vivo, 0.25 h. A digest of the protocol: as §2
Series [7] relates to Kidney. In words: Drug uptake in Wistar rat kidney assessed as petunidin 3-glucoside level at 0.67 umol, iv after 15 mins by tandem mass spectrometry. The class given is ADME, organism-based. The settings on record: in vivo, 0.25 h, read-out: Drug uptake. The method, boiled down: as §2
Series [8] can be described thus: Ratio of drug uptake in urine to kidney in Wistar rat assessed as petunidin 3-glucoside level at 0.67 umol, iv after 15 mins by mass spectrometry analysis. To be noted: in vivo, 0.25 h.
Series [9] deals with Plasma. Description: Drug uptake in Wistar rat plasma assessed as peonidin 3-glucoside level at 0.67 umol, iv after 0.25 mins by mass spectrometry analysis. The class given is ADME, organism-based. The settings on record: in vivo, 15 s. The method, boiled down: as §1
In series [10] the test system is Plasma. Description: Drug uptake in Wistar rat plasma assessed as peonidin 3-glucoside level at 0.67 umol, iv after 1 min by mass spectrometry analysis. It is filed as ADME, organism-based. The settings on record: in vivo. The method, boiled down:
as §1

In series [11] the test system is Plasma. Description: Drug uptake in Wistar rat plasma assessed as peonidin 3-glucoside level at 0.67 umol, iv after 15 mins by mass spectrometry analysis. The class given is ADME, organism-based. The settings on record: in vivo, 0.25 h. The method, boiled down: as §1
Series [12] relates to Kidney. In words: Drug uptake in Wistar rat kidney assessed as peonidin 3-glucoside level by assuming kidney mass was 2.4 gram at 0.67 umol, iv after 0.25 mins by mass spectrometry analysis. The settings on record: in vivo, 15 s. It is filed as ADME, organism-based. A digest of the protocol:
as §2

The subject of series [13] is Kidney. In words: Drug uptake in Wistar rat kidney assessed as peonidin 3-glucoside level at 0.67 umol, iv after 0.25 mins by mass spectrometry analysis. It is filed as ADME, organism-based. The settings on record: in vivo, 15 s, read-out: Drug uptake. A digest of the protocol:
as §2

Series [14] deals with Kidney. Description: Drug uptake in Wistar rat kidney assessed as peonidin 3-glucoside level by assuming kidney mass was 2.4 gram at 0.67 umol, iv after 1 min by mass spectrometry analysis. The class given is ADME, organism-based. The settings on record: in vivo. The method, boiled down:
as §2

Series [15] concerns Kidney. In words: Drug uptake in Wistar rat kidney assessed as peonidin 3-glucoside level at 0.67 umol, iv after 1 min by mass spectrometry analysis. The settings on record: in vivo, read-out: Drug uptake. It is filed as ADME, organism-based. A digest of the protocol:
as §2

Series [16] has as its system Kidney. In words: Drug uptake in Wistar rat kidney assessed as peonidin 3-glucoside level by assuming kidney mass was 2.4 gram at 0.67 umol, iv after 5 mins by mass spectrometry analysis. It is filed as ADME, organism-based. To be noted: in vivo. A digest of the protocol: as §2
Series [17] relates to Kidney. Description: Drug uptake in Wistar rat kidney assessed as peonidin 3-glucoside level at 0.67 umol, iv after 5 mins by mass spectrometry analysis. The settings on record: in vivo, read-out: Drug uptake. The class given is ADME, organism-based. A digest of the protocol: as §2
In series [18] the test system is Kidney. Description: Drug uptake in Wistar rat kidney assessed as peonidin 3-glucoside level by assuming kidney mass was 2.4 gram at 0.67 umol, iv after 15 mins by mass spectrometry analysis. The class given is ADME, organism-based. To be noted: in vivo, 0.25 h. A digest of the protocol:
as §2

Series [19] concerns Kidney. In words: Drug uptake in Wistar rat kidney assessed as peonidin 3-glucoside level at 0.67 umol, iv after 15 mins by mass spectrometry analysis. The settings on record: in vivo, 0.25 h, read-out: Drug uptake. It is filed as ADME, organism-based. A digest of the protocol:
as §2

Series [20] deals with Liver. Description: Drug uptake in Wistar rat liver assessed as peonidin 3-glucoside level by assuming liver mass was 7 grams at 0.67 umol, iv after 0.25 mins by mass spectrometry analysis. The class given is ADME, organism-based. To be noted: in vivo, 15 s. A digest of the protocol: (§3)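 Fasting, anaesthetized rats received cyanidin 3-glucoside in saline into the iliac vein (0.67 μmol) and were killed at 15 s, 1, 5 or 15 min. Liver homogenates were methanol-extracted, cleaned up by SPE and quantified by LC-MS/MS.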

The subject of series [21] is Liver. In words: Drug uptake in Wistar rat liver assessed as peonidin 3-glucoside level at 0.67 umol, iv after 0.25 mins by mass spectrometry analysis. The class given is ADME, organism-based. The settings on record: in vivo, 15 s. The method, boiled down:
as §3

For series [22], the system named is Liver. In words: Drug uptake in Wistar rat liver assessed as peonidin 3-glucoside level by assuming liver mass was 7 grams at 0.67 umol, iv after 1 min by mass spectrometry analysis. The class given is ADME, organism-based. The settings on record: in vivo. The method, boiled down:
as §3

The test system of series [23] is Liver. Description: Drug uptake in Wistar rat liver assessed as peonidin 3-glucoside level at 0.67 umol, iv after 1 min by mass spectrometry analysis. It is filed as ADME, organism-based. The settings on record: in vivo. A digest of the protocol: as §3
The subject of series [24] is Liver. In words: Drug uptake in Wistar rat liver assessed as peonidin 3-glucoside level by assuming liver mass was 7 grams at 0.67 umol, iv after 5 mins by mass spectrometry analysis. It is filed as ADME, organism-based. To be noted: in vivo. The method, boiled down: as §3
For series [25], the system named is Liver. Description: Drug uptake in Wistar rat liver assessed as peonidin 3-glucoside level at 0.67 umol, iv after 5 mins by mass spectrometry analysis. The class given is ADME, organism-based. To be noted: in vivo, read-out: Drug uptake. The method, boiled down: as §3
Series [26] has as its system Liver. Description: Drug uptake in Wistar rat liver assessed as peonidin 3-glucoside level by assuming liver mass was 7 grams at 0.67 umol, iv after 15 mins by mass spectrometry analysis. It is filed as ADME, organism-based. To be noted: in vivo, 0.25 h. The method, boiled down: as §3
Series [27] concerns Liver. In words: Drug uptake in Wistar rat liver assessed as peonidin 3-glucoside level at 0.67 umol, iv after 15 mins by mass spectrometry analysis. The class given is ADME, organism-based. The settings on record: in vivo, 0.25 h. A digest of the protocol:
as §3

The nature of series [28]: Drug uptake in Wistar rat urine assessed as peonidin 3-glucoside level by assuming plasma volume was 8.8 mL at 0.67 umol, iv after 15 mins by mass spectrometry analysis. The class given is ADME, organism-based. To be noted: in vivo, 0.25 h. A digest of the protocol:
as §1

Series [29] is described as follows: Drug uptake in Wistar rat urine assessed as peonidin 3-glucoside level at 0.67 umol, iv after 15 mins by mass spectrometry analysis. It is filed as ADME, organism-based. To be noted: in vivo, 0.25 h, read-out: Drug uptake. The method, boiled down: as §1
The nature of series [30]: Drug uptake in Wistar rat bile assessed as peonidin 3-glucoside level by assuming plasma volume was 8.8 mL at 0.67 umol, iv after 15 mins by mass spectrometry analysis. It is filed as ADME, organism-based. To be noted: in vivo, 0.25 h.
A short description of series [31]: Drug uptake in Wistar rat bile assessed as peonidin 3-glucoside level at 0.67 umol, iv after 15 mins by mass spectrometry analysis. The class given is ADME, organism-based. To be noted: in vivo, 0.25 h, read-out: Drug uptake. A digest of the protocol: (§4)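 Cyanidin 3-glucoside in saline was injected into the iliac vein of fasting, anaesthetized rats (0.67 μmol; 76 μM in plasma). Urine and bile were collected to 15 min, and their volumes were measured. Anthocyanin levels were measured by LC-MS and corrected for recovery from spiked standards. Amounts are given per collected volume (n = 9 urine, n = 4 bile).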

A short description of series [32]: Drug excretion in Wistar rat urine assessed as peonidin 3-glucoside level at 0.67 umol, iv after 15 mins by mass spectrometry analysis. The class given is ADME, organism-based. The settings on record: in vivo, 0.25 h. A digest of the protocol: as §4
A short description of series [33]: Drug excretion in Wistar rat bile assessed as peonidin 3-glucoside level at 0.67 umol, iv after 15 mins by mass spectrometry analysis. To be noted: in vivo, 0.25 h. It is filed as ADME, organism-based. A digest of the protocol: as §4
The subject of series [34] is Nucleic Acid. Description: Ratio of drug uptake in urine to kidney in Wistar rat assessed as peonidin 3-glucoside level at 0.67 umol, iv after 15 mins by mass spectrometry analysis. The class given is ADME, organism-based. The settings on record: in vivo, 0.25 h.
For series [35], the system named is Nucleic Acid. Description: Ratio of drug uptake in bile to liver in Wistar rat assessed as peonidin 3-glucoside level at 0.67 umol, iv after 15 mins by mass spectrometry analysis. It is filed as ADME, organism-based. The settings on record: in vivo, 0.25 h.

As to `COc1cc(-c2[o+]c3cc(O)cc(O)c3cc2O[C@@H]2O[C@H](CO)[C@@H](O)[C@H](O)[C@H]2O)cc(O)c1O`, the concentration in [1] stood at 0.002 µM; in [3], 0.002 µM; in series [5], 0.879 µM; in series [7], 0.966 µM. Besides, in series [2], the Activity is recorded as 0.1%. Also, the Drug uptake in [4] is recorded as 2210 pmol; in series [6] it was 2317 pmol. Further, in series [8], the Ratio is given as 4.5.
Regarding `COc1cc(-c2[o+]c3cc(O)cc(O)c3cc2O[C@@H]2O[C@H](CO)[C@@H](O)[C@H](O)[C@H]2O)ccc1O`, the concentration in [9] stood at 1.2 µM; in series [10], 0.5 µM; in series [11], 0.6 µM; in series [13] it was 19.2 µM; in [15], 41.5 µM; in [17], 16.1 µM. In addition, the concentration was 20.5 µM in [19], 4.9 µM in series [25], 707 µM in series [29] and 398 µM in series [31]. The Drug uptake in series [12] came to 46 nmol; in series [14], 99.5 nmol; in series [16], 38.8 nmol; in series [18], 49.2 nmol; in series [20], 41.1 nmol; in series [21], 5.9 µM. The Drug uptake turned out to be 80.4 nmol in series [22]; 11.5 µM in series [23]; 34.5 nmol in series [24]; 31.9 nmol in series [26]; 4.6 µM in series [27]; 98.7 nmol in series [28]. In addition, the Drug uptake in series [30] came out at 58.5 nmol. Further, the Activity is on record as 14.7% in [32] and 8.8% in series [33]. For the same compound, the results for the Ratio in series [34] and in series [35] were 34.5 and 86.5, respectively.

The values are drawn from ChEMBL document CHEMBL1782040, “Exceptionally fast uptake and metabolism of cyanidin 3-glucoside by rat kidneys and liver” (J Nat Prod, 2011).
